# Source: PubChem BioAssay AID504524 (Sanford-Burnham Center for Chemical Genomics, 2011)
# pEC50: −log10 of the molar value. Calls of active or inactive are those of the source.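 The calls were made as follows: active = mean EC50 below 10 µM; inactive = the rest.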
# Target: Apelin receptor (Homo sapiens) (UniProt P35414)
# Experiment: apelin receptor activation by small molecules – cell-based, CHO-K1 AGTRL-1, PathHunter luminescence, set 5, SAR follow-up (AID 504524)
# Conditions: CHO-K1 AGTRL-1 PathHunter beta-arrestin
# In short: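 Assay system: CHO-K1 cells, APJ and β-arrestin complementation reporter; incubation: overnight seeding, 90 min exposure at 25 °C, 60 min detection; dosing: compounds tested as a dose-response series; signal: β-Gal complementation luminescence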
# Sequence of Apelin receptor (Homo sapiens) (P35414 whole entry, looked up): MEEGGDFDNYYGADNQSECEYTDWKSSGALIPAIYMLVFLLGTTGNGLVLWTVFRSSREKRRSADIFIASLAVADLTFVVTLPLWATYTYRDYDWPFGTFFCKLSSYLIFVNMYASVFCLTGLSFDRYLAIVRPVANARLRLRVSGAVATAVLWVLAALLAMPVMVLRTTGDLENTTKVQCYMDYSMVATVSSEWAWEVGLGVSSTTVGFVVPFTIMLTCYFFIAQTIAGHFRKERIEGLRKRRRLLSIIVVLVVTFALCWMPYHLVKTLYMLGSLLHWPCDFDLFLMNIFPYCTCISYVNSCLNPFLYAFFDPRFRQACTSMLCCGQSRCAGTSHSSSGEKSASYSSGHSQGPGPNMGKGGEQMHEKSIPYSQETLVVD
Structure (SMILES),pEC50,EC50
COc1cccc(S(=O)(=O)O/N=C2\C=C(C(C)C)C(=O)C=C2C)c1,5.28,–
CC1=CC(=O)C(C(C)C)=C/C1=N/OS(=O)(=O)c1cccc(C#N)c1,5.71,–
CC1=CC(=O)C(C(C)C)=C/C1=N\OS(=O)(=O)C1CCCCC1,–,inactive
COc1cccc(S(=O)(=O)O/N=C2\C=C(C(C)(C)C)C(=O)C=C2C)c1,5.10,–
CC1=CC(=O)C(C(C)C)=C/C1=N\OS(=O)(=O)c1cn(C)cn1,–,inactive
CC1=CC(=O)C(C2CCCCC2)=C/C1=N/OS(=O)(=O)c1cccc(C)c1,5.26,–
CC1=CC(=O)C(C2CCCCC2)=C/C1=N\OS(=O)(=O)c1cccc(Cl)c1,5.58,–
COc1cccc(S(=O)(=O)O/N=C2\C=C(C3CCCCC3)C(=O)C=C2C)c1,5.26,–
CC1=CC(=O)C(C(C)C)=C/C1=N/OS(=O)(=O)c1cccc(Br)c1,5.50,–
CC1=CC(=O)C(C2CCCCC2)=C/C1=N\OS(=O)(=O)c1cn(C)cn1,5.20,–
CC1=CC(=O)C(C(C)(C)C)=C/C1=N\OS(=O)(=O)c1c(Cl)cccc1Cl,5.10,–
CC1=CC(=O)C(C(C)(C)C)=C/C1=N/OS(=O)(=O)c1cccc(C#N)c1,5.49,–
CC1=CC(=O)C(C(C)C)=C/C1=N\OS(=O)(=O)c1cccc(Cl)c1,5.50,–
CC(C)C1=CC(=NOS(=O)(=O)c2ccccc2)C=CC1=O,5.30,–
CC1=CC(=O)C(C(C)(C)C)=C/C1=N\OS(=O)(=O)c1ccccc1Cl,5.06,–

# Further lines, results first:
pEC50,EC50,Structure (SMILES)
5.11,–,CC1=CC(=O)C(C(C)(C)C)=C/C1=N\OS(=O)(=O)c1cccc(Cl)c1
5.19,–,CC1=CC(=O)C(C2CCCCC2)=C/C1=N\OS(=O)(=O)c1ccccc1Cl
5.29,–,CC1=CC(=O)C(C2CCCCC2)=C/C1=N/OS(=O)(=O)c1cccc(C#N)c1
5.71,–,CC1=CC(=O)C(C(C)C)=C/C1=N\OS(=O)(=O)c1ccccc1Cl
–,> 79 µM (inactive),Cc1cc(O)c(C(C)(C)C)cc1N=O
5.25,–,CC1=CC(=O)C(C(C)C)=C/C1=N/OS(=O)(=O)c1cccc(C)c1
–,> 79 µM (inactive),N#Cc1ccc(S(=O)(=O)ON=C2C=CC(=O)C(c3ccccc3)=C2)cc1
5.00,–,CC1=CC(=O)C(C(C)(C)C)=C/C1=N\OS(=O)(=O)c1cn(C)cn1
–,inactive,CC1=CC(=O)C(C(C)(C)C)=C/C1=N/OS(=O)(=O)c1cccc(Br)c1
–,> 79 µM (inactive),O=C1C=CC(=NOS(=O)(=O)c2ccccc2)C=C1c1ccccc1
5.22,–,CC1=CC(=O)C(C2CCCCC2)=C/C1=N/OS(=O)(=O)c1cccc(Br)c1
5.45,–,CC1=CC(=O)C(C(C)C)=C/C1=N\OS(=O)(=O)c1c(Cl)cccc1Cl
5.44,–,CC1=CC(=O)C(C2CCCCC2)=C/C1=N\OS(=O)(=O)c1c(Cl)cccc1Cl
–,> 79 µM (inactive),Cc1cc(N=O)c(C(C)C)cc1O
5.02,–,CC1=CC(=O)C(C(C)(C)C)=C/C1=N/OS(=O)(=O)c1cccc(C)c1
–,inactive,CC1=CC(=O)C(C(C)(C)C)=C/C1=N\OS(=O)(=O)C1CCCCC1
